Rows were chosen to be rich in hits. Some 1.9% of all compounds tested hit in one or more screens of this group.
CHRM4 PAM: human M4 muscarinic receptor positive allosteric modulators, primary screen, CHO-K1 cells, Fluo-8 calcium fluorescence | Muscarinic acetylcholine receptor M4 (Homo sapiens), P08173 | CHO-K1 hM4/Gqi5, ACh EC20; 0% = ACh EC20, 100% = maximal ACh | activation, % at 3 µM | 0.4% of 360,000 active | AID 624126, 2012;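 active = activation above its plate's cutoff, the mean activation of sample wells plus 3 SD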
Target sequence (P08173 whole entry, looked up): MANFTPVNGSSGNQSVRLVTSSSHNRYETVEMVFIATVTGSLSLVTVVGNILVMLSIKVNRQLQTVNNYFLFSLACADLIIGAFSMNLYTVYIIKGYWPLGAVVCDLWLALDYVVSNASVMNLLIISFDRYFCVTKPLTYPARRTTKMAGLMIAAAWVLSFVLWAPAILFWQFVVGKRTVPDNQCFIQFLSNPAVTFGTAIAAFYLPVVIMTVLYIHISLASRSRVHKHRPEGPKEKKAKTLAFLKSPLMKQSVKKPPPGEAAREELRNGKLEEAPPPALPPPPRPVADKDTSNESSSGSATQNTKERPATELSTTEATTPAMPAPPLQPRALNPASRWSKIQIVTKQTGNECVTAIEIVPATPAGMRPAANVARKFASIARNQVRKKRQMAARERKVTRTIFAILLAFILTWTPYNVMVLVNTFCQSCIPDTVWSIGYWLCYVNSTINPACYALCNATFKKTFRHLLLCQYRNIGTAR
CHRM4 antagonist: human M4 muscarinic receptor antagonists, primary screen, CHO cells, Fluo-8 calcium fluorescence. Muscarinic acetylcholine receptor M4 (Homo sapiens), P08173. CHO-hM4 cells, ACh EC80. inhibition, % at 3 µM. 0.73% of 360,000 active. AID 624125, 2012;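 active = inhibition above its plate's cutoff, the mean inhibition of sample wells plus 3 SD, cut at about 27% in these data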;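 also: 0% = acetylcholine EC80 with DMSO and 100% = DMSO without agonist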
M5 ag: human M5 muscarinic receptor agonists, primary screen, CHO-K1 cells, Fluo-8 calcium fluorescence; Muscarinic acetylcholine receptor M5 (Homo sapiens), P08912; activation, % at 3 µM; CHO-K1 hM5 cells; 0% DMSO wells, 100% maximal acetylcholine response; 0.19% of 360,000 active; AID 624037, 2012;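 active = activation above the run's mean over test compounds plus 3 SD, cut at about 23% in these data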;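 also: signal is peak over basal fluorescence ratio across the kinetic read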
M4 ag: human M4 muscarinic receptor agonists, primary screen, CHO-K1 cells, Fluo-8 calcium fluorescence; Muscarinic acetylcholine receptor M4 (Homo sapiens), P08173; CHO-K1 hM4/Gqi5; vehicle 0%, full acetylcholine response 100%; activation, % at 3 µM; AID 624127, 2012; 0.14% of 360,000 active;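 active = activation above the run mean over all test wells plus 3 SD, cut at about 32% in these data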;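 also: peak over basal fluorescence ratio per well then scaled between controls; 0% = DMSO wells and 100% = acetylcholine at EC100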
CHRM5 antagonist: human M5 muscarinic receptor antagonists, primary screen, CHO cells, Fluo-8 calcium fluorescence; Muscarinic acetylcholine receptor M5 (Homo sapiens), P08912; CHO-hM5 cells, ACh EC80; inhibition, % at 3 µM; 0.59% of 360,000 active; AID 624040, 2012;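 active = inhibition above a per-plate cutoff, the mean of that plate's test compounds plus 3 SD, cut at about 27% in these data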;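 also: 0% = acetylcholine EC80 with DMSO and 100% = DMSO without agonist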
CHRM5 PAM: human M5 muscarinic receptor positive allosteric modulators, primary screen, CHO-K1 cells, Fluo-8 calcium fluorescence. Muscarinic acetylcholine receptor M5 (Homo sapiens), P08912. CHO-K1 hM5, ACh EC20 PAM; 0% = ACh EC20, 100% = ACh EC100. activation, % at 3 µM. 0.3% of 360,000 active. AID 624038, 2012;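 active = activation above the run cutoff, the mean activation of all test compounds plus 3 SD, cut at about 18% in these data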
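Assay system: CHO-K1 hM5 cells. Also added: acetylcholine at EC20 concentration, added after compound. Dosing: 3 µM, single dose. Times: compound preincubation 140 s before EC20 acetylcholine addition. Signal: Fluo-8 calcium fluorescence. Measure: % activation relative to EC20 and EC100 ACh responses. Repeats: singlicate, one well per test compound.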
* hit, by the source's call; ! = not active in a repeat.

SMILES	CHRM4 PAM	CHRM4 antagonist	M5 ag	M4 ag	CHRM5 antagonist	CHRM5 PAM
CCc1noc(N)c1C(=O)Nc1ccc(F)c(Cl)c1	3	-1	-5	1	-10	22*
Cc1ccc2nc3c(cc2c1)c(C)nn3-c1ccccc1	31*	-44	-4	0	1	-1
CC(C(=O)NCC1(c2ccccc2)CCCC1)N1CCCC1 (stereo not drawn)	-39	43*	-7	2	12	-12
CCCCCCN1CCN(C2CN(C3CCCCC3)S(=O)(=O)C2)CC1 (stereo not drawn)	2	-7	-5	1	-5	3
NC(=O)N/N=C/c1c(F)cccc1F	23*	-2	-1	1	11	-3
OC[C@@H]1CN(Cc2ccc(-c3ccccc3)cc2)C[C@H](n2cnc3c(NC4CCC4)ncnc32)O1	-10	28*	5	17	29*	-14
CCn1cc(C=O)c2cc(S(=O)(=O)N3CCOCC3)ccc21	-1	26*	0	2	6	4
CCCCn1nnnc1NCc1cccnc1	11	-6	6	2	31*	-2
CC(=O)c1cn(C2OC(CO)C3OC(C)(C)OC32)c(=O)n(C)c1=O (stereo not drawn)	-9	7	0	0	6	-11
O=C(NCCN1CCOCC1)c1ccc2c(c1)N(Cc1ccccc1)C(=O)CS2	-29	37*	-12	0	4	-2
COc1ccc(NC(=O)N(C)C[C@H]2Oc3ccc(NC(=O)c4ccncc4)cc3C(=O)N([C@H](C)CO)C[C@@H]2C)cc1	19	0	2	4	4	8
O=C(NC(Cc1ccccc1)C(=O)NCCc1ccccn1)c1ccccc1 (stereo not drawn)	1	1	-3	2	19	-5
O=C(CNCC1(N2CCOCC2)CCCCC1)Nc1ccc(Cl)cc1	12	11	2	1	10	18*
Cc1ccc(NC(=O)CSc2ncnc3ccccc23)cc1S(=O)(=O)N1CCCCC1	-16	7	3	14	30*	-18
CC(C)Cc1nnc(NC(=O)c2ccc(-n3cncn3)c([N+](=O)[O-])c2)s1	0	-12	0	1	-1	-4
CC(=O)Nc1ccc(CN2CCCN(C)CC2)cc1	0	1	-6	2	30*	-16
Cc1cccc(NC(=S)NC2CCN(Cc3ccccc3)CC2)c1C	24*	5	0	5	-7	9
CC(=O)N1CCN(Cc2nc(C(c3ccccc3)c3ccccc3)no2)CC1	-6	3	-10	1	4	-17
COc1ccc(/C=C/C(=O)NCC(=O)N/N=C(/CCC(=O)O)c2ccccc2)cc1	-3	30*	3	4	5	-1
COc1ccccc1C(CNC(=O)C(C)(C)Oc1ccc(Cl)cc1)N1CCCC1 (stereo not drawn)	-16	10	-8	1	72*	-32
COc1ccc(C2CC(c3ccccc3)=NN2c2ccc(C(N)=O)cc2)cc1 (stereo not drawn)	-4	8	-5	4	30*	-1
O=C(Nc1ccc(Cl)c(Cl)c1)c1cccc(S(=O)(=O)NCc2cccnc2)c1	-11	22	13	23	34*	-18
CCCN(CC#CC(O)(c1ccccc1)c1cccnc1)CCC (stereo not drawn)	-6	5	-11	0	-4	-10
CSc1nc2cc(C)nn2c(-c2ccccc2)c1C#N	-9	-5	0	-1	-6	9
O=C(CCN1CCCCC1)c1ccccc1	6	-1	0	0	0	-1
SMILES	CHRM4 PAM	CHRM4 antagonist	M5 ag	M4 ag	CHRM5 antagonist	CHRM5 PAM
S=C(Nc1ccc(Br)cc1Cl)NN1CCOCC1	4	-11	-5	1	5	-2
COc1ccccc1C(C)NCC(=O)NCc1ccc(C)cc1 (stereo not drawn)	0	-2	-8	1	2	2
O=C(CCc1nc2ccccc2c(=O)[nH]1)N1CCN(C/C=C/c2ccccc2)CC1	-23	4	-1	14	28*	-16
COC(=O)c1c(N)n(CCCN2CCOCC2)c2nc3ccccc3nc12	-2	4	0	1	10	-12
CNCCCC1Sc2ccccc2Oc2ccccc21 (stereo not drawn)	-11	8	-14	4	13	-36
CC1CCN(C(=O)c2cccc(S(=O)(=O)N3CCCCC3)c2)CC1	9	-11	2	3	-5	-4
Cn1nc(C(C)(C)C)cc1C(=O)NCc1ccc2c(c1)OCO2	-9	10	5	13	29*	-11
CCN(CC(=O)NCc1ccc(Cl)cc1)C(=O)CCC(=O)c1ccc(F)cc1	-1	3	-5	2	2	4
COc1ccccc1C1CCN(Cc2ccc(C)cc2)CC1	3	-10	-9	2	1	-5
CCOC(=O)c1ccc(N=c2sc(C(=O)OC)cc(=O)n2CCCN2CCOCC2)cc1	-13	52*!	-1	2	3	-8
C#Cc1ccc([C@H]2C=C(C(=O)NCc3ccccc3)O[C@@H](OCC)[C@@H]2CCCO)cc1	-6	-5	-11	2	34*	-40
CC(=O)Nc1cccc(Oc2ccc3c(c2)C(=O)NC3=O)c1	-4	-16	5	0	-1	2
C/C=C(\C)C(=O)NCCN1C2=NC[C@@H](C)N2C[C@H]1Cc1ccc(O)cc1	30*	0	-2	0	-4	13
CC[N+]1(C)CCC(=C2c3ccccc3CC(=O)c3sccc32)CC1 (stereo not drawn)	-29	99*	-7	1	99*	-17
CCOCCc1nnc(NC(=O)Cc2ccccc2)s1	12	0	3	-1	-5	5
CCCN(CCO)CCCc1ccccc1	6	7	-4	1	-3	6
Cc1c(C(=O)OCC(C)(C)CN(C)C)oc2ccccc12	-6	-3	-13	1	-3	0
O=C(CCCCCn1c(=O)[nH]c2ccsc2c1=O)N1CCCCC1	4	0	-8	1	5	-9
COc1ccc(NC(=O)C23CC4CC(CC(Cl)(C4)C2)C3)cc1S(=O)(=O)N1CCOCC1	-2	-11	1	10	7	1
CN(CC1COCCO1)C(=O)c1cc(COc2c(F)cccc2F)on1 (stereo not drawn)	23*	2	0	3	0	0
c1ccc(CNc2ncnc3ccccc23)cc1	-13	38*!	24*!	34*!	20	-14
